Experimental data pooled from the literature.
Each line is one published result; the experiments were not run side by side.

SMILES	target or system	assay	test system	setting	quantity	result
O=C(Nc1nc2cc(-c3ccc4ncn(Cc5ccccc5)c(=O)c4c3)ccc2s1)NC1CCCCC1	NCI-H1975	cell growth or viability, MTT	–	72 h	IC50	> 20000 nM
COc1ccc2/c(=N/c3ccccc3NC(=O)[C@@H](N)C(C)(C)C)cc(-c3ccc4c(c3)OCO4)oc2c1	NCI-H1975	cell growth or viability, CCK-8	–	1 µM	inhibition	9.4%
COc1cccc(NC(=O)Nc2nc3cc(-c4ccc5ncn(CCC6CCCCC6)c(=O)c5c4)ccc3s2)c1	NCI-H1975	cell growth or viability, MTT	–	72 h	IC50	> 20000 nM
O=C(Nc1ccc(-c2ccc3ncn(Cc4ccccc4)c(=O)c3c2)cn1)C1CCCC1	NCI-H1975	cell growth or viability, CCK-8	–	72 h	IC50	> 10000 nM
NCC(=O)Nc1ccccc1/N=c1\cc(-c2ccc3c(c2)OCO3)oc2c(N)cccc12	NCI-H1975	cell growth or viability, CCK-8	–	1 µM	inhibition	4.64%
CCOc1ccc(Nc2c3c(nc4ccccc24)CCC3)cc1	Leishmania amazonensis	parasite growth, MTT	–	promastigote	IC50	1430 nM
CCCCn1cnc2ccc(-c3ccc4sc(NC(=O)Nc5ccc(F)cc5)nc4c3)cc2c1=O	NCI-H1975	cell growth or viability, MTT	–	72 h	IC50	690 nM
CCCCn1cnc2ccc(-c3ccc(NC(=O)C4CCCCC4)nc3)cc2c1=O	NCI-H1975	cell growth or viability, CCK-8	–	72 h	IC50	1600 nM
NCCC(=O)Nc1ccc(/N=c2\cc(-c3ccc4c(c3)OCO4)oc3ccccc23)cc1	NCI-H1975	cell growth or viability, CCK-8	–	1 µM	inhibition	0.71%
COc1cccc(NC(=O)Nc2nc3cc(-c4ccc5ncn(CCN6CCOCC6)c(=O)c5c4)ccc3s2)c1	NCI-H1975	cell growth or viability, MTT	–	72 h	IC50	> 20000 nM
CCCn1cnc2ccc(-c3ccc(NC(=O)CC(C)CC)nc3)cc2c1=O (stereo not shown)	NCI-H1975	cell growth or viability, CCK-8	–	72 h	IC50	1350 nM
NCCC(=O)Nc1ccccc1/N=c1\cc(-c2ccc3oc(N)nc3c2)oc2ccccc12	NCI-H1975	cell growth or viability, CCK-8	–	1 µM	inhibition	24.3%
CCCCn1cnc2ccc(-c3ccc(NC(=O)Nc4ccc(OC)cc4)nc3)cc2c1=O	NCI-H1975	cell growth or viability, CCK-8	–	72 h	IC50	> 10000 nM
Nc1nc2c(ncn2COCCO)c(=O)[nH]1	Human alphaherpesvirus 2	viral replication, inhibitor, qPCR	BEAS-2B	–	IC50	160 nM
CCCC(=O)Nc1ccc(-c2ccc3ncn(Cc4ccccc4)c(=O)c3c2)cn1	NCI-H1975	cell growth or viability, CCK-8	–	72 h	IC50	> 10000 nM
COCCC(=O)Nc1ccccc1/N=c1\cc(-c2ccc3c(c2)OCO3)oc2ccccc12	NCI-H1975	cell growth or viability, CCK-8	–	1 µM	inhibition	3.84%
